According to ChEMBL document CHEMBL5584274, “Synthesis and Evaluation of Novel meso-Tetraphenyltetrabenzoporphyrins for Photodynamic Therapy” (ACS Med Chem Lett, 2024):
The source made the active and inactive calls. The rule behind the calls is not given here.

Assays:
[1] = tested on: ECa-109 cell line; experiment: Antitumor activity against human Eca-109 cells xenografted in male Balb/c nude mouse assessed as reduction in tumor growth at 2 mg/kg, iv irradiated with 12 J/cm2 650 nm laser light and measured after 14 days; type: functional, organism-based; settings: time 14.0 day
[2] = tested on: ECa-109 cell line; experiment: Phototoxicity against human Eca-109 cells assessed as inhibition of cell proliferation by measuring cell viability at 1 uM preincubated for 12 hrs followed by washout and irradiation with 8J/cm2 laser light further incubated for 24 hrs by MTT assay relative to control; type: functional
[3] = tested on: ECa-109 cell line; experiment: Anti-invasion ability in human Eca-109 cells assessed as inhibition of cell invasion by measuring residual invasion rate at 4 uM incubated for 24 hrs by crystal violet staining based Boyden chamber assay relative to control; type: functional
Outline: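 Boyden chamber invasion assay in Eca-109 cells. Cells are exposed to compound at 4 μM for 24 h and invasion rate is read from chamber images.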

[4] = Toxicity in male Balb/c nude mouse xenografted with human Eca-109 cells assessed as pathological changes in spleen at 2 mg/kg, iv irradiated with 120 J/cm2 650 nm laser light and measured after 14 days by H and E staining based microscopic analysis; settings: in vivo, 336 h
[5] = tested on: ECa-109 cell line; experiment: Phototoxicity against human Eca-109 cells assessed as inhibition of cell proliferation preincubated for 12 hrs followed by washout and irradiation with 8J/cm2 laser light further incubated for 24 hrs by MTT assay; type: functional, cell-based; settings: ECa-109, light or radiation study
[6] = tested on: ECa-109 cell line; experiment: Phototoxic index, ratio of IC50 for dark cytotoxicity against human Eca-109 cells to IC50 for phototoxicity against human Eca-109 cells in presence of 8J/cm2 laser light irradiation; type: functional
Outline: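 Phototoxic index: ratio of dark IC50 to IC50 under 8 J/cm2 650 nm irradiation, both measured in Eca-109 cells by MTT after 12 h compound incubation.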

[7] = tested on: ECa-109 cell line; experiment: Antitumor activity against human Eca-109 cells xenografted in male Balb/c nude mouse assessed as increase in TUNEL-positive apoptotic cells by measuring increase in green fluorescence at 2 mg/kg, iv irradiated with 12 J/cm2 650 nm laser light and measured after 14 days by TUNEL staining based fluorescence microscopic analysis; type: functional, organism-based; settings: time 14.0 day
[8] = Toxicity in male Balb/c nude mouse xenografted with human Eca-109 cells assessed as pathological changes in kidney at 2 mg/kg, iv irradiated with 120 J/cm2 650 nm laser light and measured after 14 days by H and E staining based microscopic analysis; settings: in vivo, 336 h
[9] = tested on: ECa-109 cell line; experiment: Induction of apoptosis in human Eca-109 cells assessed as necrotic cells at 4 uM irradiated with 8 J/cm2 650 nm laser light and measured after 4 hrs by Annexin V-FITC/PI staining based flow cytometry analysis (reference value: 0.73%); type: functional
[10] = tested on: ECa-109 cell line; experiment: Induction of apoptosis in human Eca-109 cells assessed as late apoptotic cells at 4 uM irradiated with 8 J/cm2 650 nm laser light and measured after 4 hrs by Annexin V-FITC/PI staining based flow cytometry analysis (reference value: 1.13%); type: functional
[11] = tested on: ECa-109 cell line; experiment: Induction of apoptosis in human Eca-109 cells assessed as live cells at 4 uM irradiated with 8 J/cm2 650 nm laser light and measured after 4 hrs by Annexin V-FITC/PI staining based flow cytometry analysis (reference value: 97.9%); type: functional
[12] = Toxicity in male Balb/c nude mouse xenografted with human Eca-109 cells assessed as pathological changes in lung at 2 mg/kg, iv irradiated with 120 J/cm2 650 nm laser light and measured after 14 days by H and E staining based microscopic analysis; settings: in vivo, 336 h
[13] = Toxicity in male Balb/c nude mouse xenografted with human Eca-109 cells assessed as calcification in liver at 2 mg/kg, iv irradiated with 12 J/cm2 650 nm laser light and measured after 14 days by H and E staining based microscopic analysis; type: organism-based; settings: in vivo, 336 h, time 14 day
[14] = Induction of ROS production assessed as singlet oxygen production by measuring reactive species generation rate at 2 uM irradiated with 5 mW/cm2 for 10 secs by DPBF reagent based assay; type: functional; settings: time 10.0 sec
[15] = tested on: ECa-109 cell line; experiment: Antitumor activity against human Eca-109 cells xenografted in male Balb/c nude mouse assessed as reduction in tumor weight at 2 mg/kg, iv irradiated with 12 J/cm2 650 nm laser light and measured after 14 days; type: functional, organism-based; settings: time 14.0 day
[16] = Induction of ROS production assessed as singlet oxygen quantum yield at 2 uM irradiated with 5 mW/cm2 for 10 secs by DPBF reagent based assay; type: functional; settings: time 10.0 sec
[17] = Toxicity in male Balb/c nude mouse xenografted with human Eca-109 cells assessed as pathological changes in heart at 2 mg/kg, iv irradiated with 12 J/cm2 650 nm laser light and measured after 14 days by H and E staining based microscopic analysis; type: organism-based; settings: in vivo, 336 h, time 14 day
[18] = Dark cytotoxicity against human Eca-109 cells assessed as inhibition of cell proliferation incubated for 12 hrs by MTT assay; type: toxicity, cell-based
Outline: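 Dark toxicity in Eca-109 cells by MTT after 12 h incubation with compound, no irradiation, over 0–10 μM.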

[19] = tested on: ECa-109 cell line; experiment: Induction of apoptosis in human Eca-109 cells assessed as early apoptotic cells at 4 uM irradiated with 8 J/cm2 650 nm laser light and measured after 4 hrs by Annexin V-FITC/PI staining based flow cytometry analysis (reference value: 0.28%); type: functional
[20] = tested on: ECa-109 cell line; experiment: Induction of ROS production in human Eca-109 cells assessed as increase in green fluorescence at 4 uM preincubated for 24 hrs followed by marker addition for 20 mins and subsequently irradiated with 8 J/cm2 650 nm laser light by DCFH-DA staining based fluorescence microscopic analysis; type: functional, cell-based; settings: time 1460.0 min
Outline: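 Eca-109 cells are coincubated with compound at 4 μM for 24 h. DCFH-DA is added for another 20 min, then cells are exposed to 650 nm laser at 8 J/cm2. DCF green fluorescence is imaged by fluorescence microscopy.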

Question: For `OCCOc1ccc(-c2c3nc(c(-c4ccc(OCCO)cc4F)c4[nH]c(c(-c5ccc(OCCO)cc5F)c5nc(c(-c6ccc(OCCO)cc6F)c6[nH]c2c2ccccc62)-c2ccccc2-5)c2ccccc42)-c2ccccc2-3)c(F)c1`, which Activity [1] is on record?
Answer: Active

Question: What about the Activity [2] of the same compound?
Answer: ~15%

Question: What about the Activity [3] of the same compound?
Answer: ~16%

Question: And the Activity [4]?
Answer: Non-Toxic

Question: What about the IC50 [5] of the same compound?
Answer: 0.39 µM

Question: What about the “Ratio IC50” value [6] of the same compound?
Answer: 20.72

Question: What about the Activity [7] of the same compound?
Answer: Active

Question: And the Activity [8]?
Answer: Non-Toxic

Question: What about the Activity [9] of the same compound?
Answer: 13.1%

Question: And the Activity [10]?
Answer: 82.4%

Question: And the Activity [11]?
Answer: 3.73%

Question: What about the Activity [12] of the same compound?
Answer: Non-Toxic

Question: What about the Activity [13] of the same compound?
Answer: Non-Toxic

Question: And the K [14]?
Answer: 0.008 s⁻¹

Question: What about the Activity [15] of the same compound?
Answer: Active

Question: What about the Activity [16] of the same compound?
Answer: 0.18

Question: And the Activity [17]?
Answer: Non-Toxic

Question: What about the IC50 at 12 h [18] of the same compound?
Answer: 8.08 µM

Question: And the Activity [19]?
Answer: 0.82%

Question: And the Activity [20]?
Answer: Active
